In ChEMBL document CHEMBL4680120, “Novel anti-Alzheimer phenol-lipoyl hybrids: Synthesis, physico-chemical characterization, and biological evaluation” (Eur J Med Chem, 2020):
≈ marks a conversion by molar mass, not a printed value. Calls of active or inactive are those of the source. The rule behind the calls is not given here.

What was measured:
[1] = Stability in simulated intestinal fluid at pH 6.8 assessed as relative difference measured after 60 mins in presence of pancreatin by HPLC analysis; format: ADME; details: simulated gi fluid, pH 6.8, 1 h
Procedure, shortened: (§1)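 Incubation in simulated gastric fluid (pH 1.2, pepsin) or simulated intestinal fluid (pH 6.8, pancreatin). Aliquots deproteinized with ice-cold acetonitrile, centrifuged at 4°C and 12000 rpm for 10 min, filtered, analyzed by HPLC. RD% = (Ci − Cf)/Ci × 100. Stable if RD < 5%. Means of three experiments.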

[2] = Stability in simulated intestinal fluid at pH 6.8 assessed as relative difference measured after 15 mins in presence of pancreatin by HPLC analysis; format: ADME; details: simulated gi fluid, pH 6.8, 0.25 h; procedure, shortened: as §1
[3] = Stability in simulated gastric fluid at pH 1.2 assessed as relative difference measured after 15 mins in presence of pepsin by HPLC analysis; format: ADME; details: isolated protein, pH 1.2, 0.25 h; procedure, shortened: as §1
[4] = Stability in simulated intestinal fluid at pH 6.8 assessed as relative difference measured after 180 mins in presence of pancreatin by HPLC analysis; format: ADME; details: simulated gi fluid, pH 6.8, 3 h; procedure, shortened: as §1
[5] = Stability in simulated gastric fluid at pH 1.2 assessed as relative difference measured after 30 mins in presence of pepsin by HPLC analysis; format: ADME; details: isolated protein, pH 1.2, 0.5 h; procedure, shortened: as §1
[6] = tested on: SH-SY5Y; assay: Neuroprotective activity against amyloid beta (1 to 42)-induced toxicity in human SH-SY5Y cells assessed as increase in cell viability at 1 to 250 mg/l measured after 48 hrs by LDH release assay; format: functional, cell-based; details: dose 1-250 mg/L
Procedure, shortened: (§2)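 SH-SY5Y cells grown in DMEM/F12 with 10% FBS and differentiated with retinoic acid (10 μM), seeded at 1×10^4 per well and cultured 24 h. Cells were given hybrids at 1–250 mg/L with or without Aβ1-42 (20 μM) for 48 h. MTT (5 mg/mL) added for 4 h at 37°C, DMSO solubilization, read at 570/630 nm. LDH read at 450 nm. Five independent experiments.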

[7] = tested on: SH-SY5Y; assay: Cytotoxicity against human SH-SY5Y cells assessed as reduction in cell viability at 1 to 250 mg/l measured after 48 hrs by MTT assay; format: cell-based; details: dose 1-250 mg/L; procedure, shortened: as §2
[8] = Half life in human plasma by HPLC analysis; format: ADME, cell-free
Procedure, shortened: (§3)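 Compound stock added to human plasma pre-warmed to 37°C and diluted with 0.02 M phosphate buffer (pH 7.4) to 80% plasma. 100 μL samples taken over time, quenched with 200 μL cold acetonitrile, centrifuged, and supernatant analyzed by HPLC. t½ and kobs are means of three experiments.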

[9] = tested on: SH-SY5Y; assay: Neuroprotective activity against amyloid beta (1 to 42)-induced toxicity in human SH-SY5Y cells assessed as increase in cell viability at 1 to 250 mg/l measured after 48 hrs by MTT assay; format: functional, cell-based; details: dose 1-250 mg/L; procedure, shortened: as §2
[10] = Stability in simulated intestinal fluid at pH 6.8 assessed as relative difference measured after 30 mins in presence of pancreatin by HPLC analysis; format: ADME; details: simulated gi fluid, pH 6.8, 0.5 h; procedure, shortened: as §1
[11] = Solubility of compound in water by HPLC analysis; format: physicochemical
[12] = Stability in human plasma assessed as observed rate constant by HPLC analysis; format: ADME, cell-free; procedure, shortened: as §3
[13] = Stability in simulated intestinal fluid at pH 6.8 assessed as relative difference measured after 120 mins in presence of pancreatin by HPLC analysis; format: ADME; details: simulated gi fluid, pH 6.8, 2 h; procedure, shortened: as §1
[14] = Stability in simulated gastric fluid at pH 1.2 assessed as relative difference measured after 60 mins in presence of pepsin by HPLC analysis; format: ADME; details: isolated protein, pH 1.2, 1 h; procedure, shortened: as §1
[15] = tested on: Erythrocyte; assay: Cytoprotective activity against H2O2-induced oxidative damage in human RBC assessed as recovery of H2O2-induced cell death at 50 to 100 uM measured after 72 hrs by MTT assay relative to control; format: functional; details: dose 50-100 µM
[16] = tested on: Erythrocyte; assay: Cytoprotective activity against H2O2-induced oxidative damage in human RBC assessed as increase in cell viability measured after 72 hrs by LDH release assay; format: functional, cell-based
Procedure, shortened: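 Heparinized whole blood cultured with phytohemagglutinin. Cells were co-incubated with 50 or 100 μM hybrid and H2O2 (25 μM). Viability was read by MTT: lymphocytes at 2×10^5 per well, MTT 4 h at 37°C, formazan dissolved in DMSO, absorbance 570 nm. LDH release was measured on 100 μL medium with a commercial kit. Results are relative to untreated control.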

[17] = tested on: Erythrocyte; assay: Cytoprotective activity against H2O2-induced oxidative damage in human RBC assessed as recovery of H2O2-induced cell death at 50 to 100 uM measured after 72 hrs by LDH release assay relative to control; format: functional; details: dose 50-100 µM
Procedure, shortened: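 Heparinised human whole blood cultured in phytohemagglutinin-containing chromosome medium and co-incubated with hybrids and H2O2 at 37C for 72 h. LDH released into the culture medium was measured with a commercial kit. Triton X-100 served as positive control, with untreated cultures as reference. Cytoprotection was expressed as viability relative to control.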

[18] = tested on: Erythrocyte; assay: Cytoprotective activity against H2O2-induced oxidative damage in human RBC assessed as restoration of antioxidant activity at 50 to 100 uM measured after 72 hrs by TAC assay relative to control; format: functional; details: dose 50-100 µM
[19] = tested on: SH-SY5Y; assay: Neuroprotective activity against amyloid beta (1 to 42)-induced apoptosis in human SH-SY5Y cells assessed as necrotic cells at IC50 measured after 48 hrs by Annexin-V/Propidium iodide staining based flow cytometry (reference value: 6.99%); format: functional
[20] = tested on: Erythrocyte; assay: Cytoprotective activity against H2O2-induced oxidative damage in human RBC assessed as restoration of antioxidant activity measured after 72 hrs by TAC assay; format: functional, cell-based
[21] = tested on: SH-SY5Y; assay: Neuroprotective activity against amyloid beta (1 to 42)-induced apoptosis in human SH-SY5Y cells assessed as early apoptotic cells at IC50 measured after 48 hrs by Annexin-V/Propidium iodide staining based flow cytometry (reference value: 0.74%); format: functional
[22] = tested on: SH-SY5Y; assay: Neuroprotective activity against amyloid beta (1 to 42)-induced apoptosis in human SH-SY5Y cells assessed as late apoptotic cells at IC50 measured after 48 hrs by Annexin-V/Propidium iodide staining based flow cytometry (reference value: 33.72%); format: functional
[23] = tested on: Erythrocyte; assay: Cytoprotective activity against H2O2-induced oxidative damage in human RBC assessed as increase in cell viability measured after 72 hrs by MTT assay; format: functional, cell-based
[24] = tested on: Erythrocyte; assay: Antioxidant activity in human RBC assessed as increase in total antioxidant capacity level up to 400 ug/ml measured after 72 hrs relative to control; format: functional; details: dose microg/ml <=400
[25] = tested on: SH-SY5Y; assay: Neuroprotective activity against amyloid beta (1 to 42)-induced apoptosis in human SH-SY5Y cells assessed as decrease in DNA fragmentation at IC50 measured after 48 hrs by Hoechst 33258 staining based fluorescence microscopic assay; format: functional, cell-based
Procedure, shortened: (§4)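 Differentiated SH-SY5Y cells, 4×10^4 per well, exposed 48 h to Aβ1-42 (20 μM) with or without hybrid. Fixed in 4% paraformaldehyde for 30 min, stained with Hoechst 33258 for 15 min. Nuclear chromatin condensation and DNA fragmentation scored by fluorescence microscopy at ×200.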

[26] = tested on: SH-SY5Y; assay: Neuroprotective activity against amyloid beta (1 to 42)-induced apoptosis in human SH-SY5Y cells assessed as decrease in DNA condensation at IC50 measured after 48 hrs by Hoechst 33258 staining based fluorescence microscopic assay; format: functional, cell-based; procedure, shortened: as §4
[27] = Stability in simulated intestinal fluid at pH 6.8 assessed as hydrolysis measured immediately in presence of pancreatin by HPLC analysis; format: ADME; details: simulated gi fluid; procedure, shortened: as §1

| SMILES | fold change (FC) [1] | fold change (FC) [2] | fold change (FC) [3] | fold change (FC) [4] | fold change (FC) [5] | half-life [8] | fold change (FC) [10] | solubility [11] | K [12] | fold change (FC) [13] | fold change (FC) [14] | Activity [6] | Activity [7] | Activity [9] | further results |
| --- | --- | --- | --- | --- | --- | --- | --- | --- | --- | --- | --- | --- | --- | --- | --- |
| O=C(CCCCC1CCSS1)NCCOCCOC(=O)Cc1ccc(O)c(O)c1 (configuration not stated) | 60.78% | 3.87% | 45.21% | 100% | 63.52% | 2.16 h | 45.89% | 2480 µg/mL (≈ 5600 µM) | 0.32 h⁻¹ | 89.78% | 78.9% | Active | Non-Toxic | Active | – |
| O=C(CCCCC1CCSS1)NCCCNC(=O)Cc1ccc(O)c(O)c1 (configuration not stated) | 56.3% | 5.6% | 15.27% | 90.2% | 47.45% | 9.21 h | 30.4% | 235 µg/mL (≈ 570 µM) | 0.08 h⁻¹ | 70% | 65.48% | Active | Non-Toxic | Active | Activity [15]: 0.5%; Activity [16]: Dose-dependent effect; Activity [17]: 0.4%; Activity [18]: 79.2%; Activity [19]: 1.23%; Activity [20]: Dose-dependent effect; Activity [21]: 3.88%; Activity [22]: 13.72%; Activity [23]: Dose-dependent effect; Activity [24]: 26.5% |
| O=C(CCCCC1CCSS1)NCCNC(=O)Cc1ccc(O)c(O)c1 (configuration not stated) | 4.02% | 1.89% | 0.63% | 4.32% | 0.99% | 23.1 h | 2.17% | 2690 µg/mL (≈ 6740 µM) | 0.031 h⁻¹ | 3.78% | 2.74% | Active | Non-Toxic | Active | – |
| COc1ccc(CC(=O)NCCCNC(=O)CCCCC2CCSS2)cc1OC (configuration not stated) | 0.9% | 0.45% | 2.9% | 2.09% | 1.89% | > 12 h | 0.73% | 42 µg/mL (≈ 95.3 µM) | – | 1.32% | 4.03% | Active | Non-Toxic | Active | Activity [15]: 0.5%; Activity [25]: Active; Activity [16]: Dose-dependent effect; Activity [26]: Active; Activity [17]: 0.4%; Activity [19]: 1.66%; Activity [20]: Dose-dependent effect; Activity [21]: 3.51%; Activity [22]: 16.01%; Activity [23]: Dose-dependent effect; Activity [24]: 4.2% |
| O=C(CCCCC1CCSS1)NCCOC(=O)Cc1ccc(O)c(O)c1 (configuration not stated) | 54.62% | 2.5% | 12.34% | 100% | 46.72% | 1.13 h | 35.4% | 736 µg/mL (≈ 1840 µM) | 0.613 h⁻¹ | 70.45% | 67.34% | Active | Non-Toxic | Active | – |
| O=C(CCCCC1CCSS1)NCCCOC(=O)Cc1ccc(O)c(O)c1 (configuration not stated) | – | – | 72.4% | – | 86.54% | 0.75 h | – | 933 µg/mL (≈ 2260 µM) | 0.93 h⁻¹ | – | 100% | Active | Non-Toxic | Active | Stabilty [27]: Unstable |
| O=C1O[C@H]([C@@H](O)CO)C(O)=C1O [ASCORBIC ACID] | – | – | – | – | – | – | – | – | – | – | – | – | – | – | Activity [24]: 10.7% |

Continued, in another order:

| fold change (FC) [1] | fold change (FC) [2] | fold change (FC) [3] | fold change (FC) [4] | fold change (FC) [5] | half-life [8] | fold change (FC) [10] | solubility [11] | K [12] | fold change (FC) [13] | fold change (FC) [14] | SMILES | Activity [6] | Activity [7] | Activity [9] | further results |
| --- | --- | --- | --- | --- | --- | --- | --- | --- | --- | --- | --- | --- | --- | --- | --- |
| 42.7% | 1.5% | 10.37% | 88.91% | 37.63% | 1.49 h | 20.44% | 81 µg/mL (≈ 190 µM) | 0.479 h⁻¹ | 63% | 57.89% | O=C(CCCCC1CCSS1)NCCCCNC(=O)Cc1ccc(O)c(O)c1 (configuration not stated) | Active | Non-Toxic | Active | – |
| 5.2% | 2.52% | 0.25% | 4.8% | 1.28% | 57.4 h | 3.01% | 23 µg/mL (≈ 54.2 µM) | 0.012 h⁻¹ | 4.15% | 3.45% | COc1cc(/C=C/C(=O)NCCNC(=O)CCCCC2CCSS2)ccc1O (configuration not stated) | Active | Non-Toxic | Active | – |
| – | – | 15.23% | – | 35.89% | 0.62 h | – | 110 µg/mL (≈ 249 µM) | 1.146 h⁻¹ | – | 60.98% | COc1ccc(CC(=O)OCCCNC(=O)CCCCC2CCSS2)cc1OC (configuration not stated) | Active | Non-Toxic | Active | Stabilty [27]: Unstable |
| 11.79% | 3% | 4.67% | 34.75% | 8.23% | 36.4 h | 3.64% | – | 0.019 h⁻¹ | 22.21% | 22.16% | COc1ccc(/C=C/C(=O)NCCCCNC(=O)CCCCC2CCSS2)cc1OC (configuration not stated) | Active | Non-Toxic | Active | – |
